Results published in ChEMBL document CHEMBL3616402, “A novel series of indazole-/indole-based glucagon receptor antagonists” (Bioorg Med Chem Lett, 2015).

Columns and labels:
[1] = biological target: T1, Glucagon receptor (Homo sapiens, UniProt P47871); assay: Antagonist activity against human glucagon receptor expressed in CHO cells assessed as reduction in glucagon-induced cAMP production; format: functional, cell-based
[2] = biological target: T1, Glucagon receptor; assay: Displacement of [125I]glucagon from human glucagon receptor expressed in CHO cell membranes
Summary of the method: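 Binding: displacement of [125I]glucagon from human GCGR in membranes prepared from a CHO cell line stably expressing hGCGR; IC50 reported in nM.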

[3] = Oral bio availability in Wistar rat 2 mg/kg; format: ADME, organism-based; details: in vivo
Summary of the method: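 Oral bioavailability from Wistar rats dosed 2 mg/kg po with 0.5 mg/kg iv reference dose; F (%) from plasma exposure.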

[4] = biological target: T2, Gastric inhibitory polypeptide receptor (Homo sapiens, UniProt P48546); assay: Antagonist activity against human glucose dependent insulinotropic peptide receptor by cAMP accumulation assay; format: functional
T2 sequence (P48546 whole entry): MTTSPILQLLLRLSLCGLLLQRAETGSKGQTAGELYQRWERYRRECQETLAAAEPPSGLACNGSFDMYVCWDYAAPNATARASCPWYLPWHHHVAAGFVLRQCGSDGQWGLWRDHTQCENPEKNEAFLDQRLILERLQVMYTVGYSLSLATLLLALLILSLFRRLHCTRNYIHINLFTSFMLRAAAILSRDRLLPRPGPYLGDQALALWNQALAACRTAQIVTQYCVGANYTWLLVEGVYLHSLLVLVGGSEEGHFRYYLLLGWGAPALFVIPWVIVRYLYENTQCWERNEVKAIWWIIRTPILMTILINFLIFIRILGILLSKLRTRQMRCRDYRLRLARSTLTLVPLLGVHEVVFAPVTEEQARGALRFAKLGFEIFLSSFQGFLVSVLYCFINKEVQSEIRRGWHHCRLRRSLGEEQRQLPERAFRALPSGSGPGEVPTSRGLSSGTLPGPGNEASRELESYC
Summary of the method: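 Selectivity counter-screen: cAMP production measured in CHO cells expressing human GIPR; IC50 (potency) determined.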

[5] = tested on: Rattus norvegicus; assay: Dose normalized AUC in Wistar rat at 0.5 mg/kg, iv or 2 mg/kg, po; format: ADME, organism-based; details: in vivo
Summary of the method: (§1)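 Wistar rats given 0.5 mg/kg iv and 2 mg/kg po; plasma concentration–time profiles used to derive plasma clearance, steady-state volume of distribution, half-life and dose-normalized AUC (µM·h·kg/mg).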

[6] = Half life in Wistar rat at 0.5 mg/kg, iv or 2 mg/kg, po; format: ADME, organism-based; details: in vivo; summary of the method: as §1
[7] = species: Homo sapiens; assay: Selectivity index, ratio of IC50 for human glucose dependent insulinotropic peptide receptor to IC50 for human glucagon receptor
[8] = Plasma clearance in Wistar rat at 0.5 mg/kg, iv or 2 mg/kg, po; format: ADME, organism-based; summary of the method: as §1
[9] = Volume of distribution at steady state in Wistar rat at 0.5 mg/kg, iv or 2 mg/kg, po; format: ADME, organism-based; details: in vivo, read-out: Vdss; summary of the method: as §1

T1 sequence (P47871 whole entry): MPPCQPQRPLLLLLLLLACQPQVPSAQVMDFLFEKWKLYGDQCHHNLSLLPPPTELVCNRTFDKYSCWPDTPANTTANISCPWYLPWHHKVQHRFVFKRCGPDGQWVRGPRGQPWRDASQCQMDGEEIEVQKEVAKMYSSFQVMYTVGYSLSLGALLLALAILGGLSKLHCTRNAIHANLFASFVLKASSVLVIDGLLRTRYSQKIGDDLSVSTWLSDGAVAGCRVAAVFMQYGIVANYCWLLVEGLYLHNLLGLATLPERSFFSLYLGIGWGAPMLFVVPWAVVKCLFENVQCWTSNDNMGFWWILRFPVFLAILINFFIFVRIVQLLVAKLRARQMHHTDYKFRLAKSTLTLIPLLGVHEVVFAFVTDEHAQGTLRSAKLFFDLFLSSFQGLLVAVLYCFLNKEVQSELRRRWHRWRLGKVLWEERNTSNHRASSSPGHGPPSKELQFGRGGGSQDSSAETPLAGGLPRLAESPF

## COc1cncc(-c2nn(C(C)c3ccc(C(=O)NCCC(=O)O)cc3)c3cc(-c4ccc(OC(F)(F)F)cc4)ccc23)c1 (centres undefined)
[1]
  IC50: 100 nM
[2]
  IC50: 50 nM

## CCCCC(c1ccc(C(=O)NCCC(=O)O)cc1)n1nc(-c2cc(C(F)(F)F)ccc2OC)c2ccc(-c3ccc(C(F)(F)F)cc3)cc21 (centres undefined)
[1]
  IC50: 14 nM
[2]
  IC50: 1.6 nM

## CCCCC(c1ccc(C(=O)NCCC(=O)O)cc1)n1nc(-c2cc(C(F)(F)F)ccc2OC)c2ccc(-c3ccc(OC)nc3)cc21 (centres undefined)
[1]
  IC50: 24 nM
[2]
  IC50: 3.4 nM

## CCCCC(c1ccc(C(=O)NCCC(=O)O)cc1)n1nc(-c2cc(C(F)(F)F)ccc2OC)c2ccc(-c3ccc(OC(F)(F)F)cc3)cc21 (centres undefined)
[1]
  IC50: 8 nM
[3]
  bioavailability: 9%
[4]
  IC50: 750 nM
[5]
  AUC/dose: 0.3 µM·kg·h/mg
[6]
  half-life: 4.7 h
[7]
  Ratio IC50: 94
[8]
  clearance: 7.5 mL/min/kg
[9]
  Vd: 0.72 L/kg
[2]
  IC50: 0.8 nM

## CC(c1ccc(C(=O)NCCC(=O)O)cc1)n1nc(-c2ccc(Cl)cc2Cl)c2ccc(-c3ccc(OC(F)(F)F)cc3)cc21 (centres undefined)
[1]
  IC50: 41 nM
[2]
  IC50: 8 nM

## CCCC(c1ccc(C(=O)NCCC(=O)O)cc1)n1nc(-c2cc(C(F)(F)F)ccc2OC)c2cc(-c3ccc(OC)cc3)ccc21 (centres undefined)
[1]
  IC50: 26 nM
[2]
  IC50: 10 nM

## COc1ccc(C(F)(F)F)cc1-c1nn(Cc2ccc(C(=O)NCCC(=O)O)cc2)c2cc(-c3ccc(C)cc3)ccc12
[1]
  IC50: 140 nM
[2]
  IC50: 39 nM

## CC(c1ccc(C(=O)NCCC(=O)O)cc1)n1nc(-c2cc(Cl)cc(C(F)(F)F)c2)c2ccc(-c3ccc(OC(F)(F)F)cc3)cc21 (centres undefined)
[1]
  IC50: 56 nM
[2]
  IC50: 3 nM

## CCCC(c1ccc(C(=O)NCCC(=O)O)cc1)n1cc(-c2cc(C(F)(F)F)ccc2OC)c2ccc(-c3ccc(OC)cc3)cc21 (racemic)
[1]
  IC50: 130 nM
[2]
  IC50: 8 nM

## CCCC(c1ccc(C(=O)NCCC(=O)O)cc1)n1nc(-c2cc(C(F)(F)F)ccc2OC)c2ccc(-c3ccc(C)cc3)cc21 (centres undefined)
[1]
  IC50: 5 nM
[2]
  IC50: 2 nM

## CCCC(c1ccc(C(=O)NCCC(=O)O)cc1)n1nc(-c2cc(C(F)(F)F)ccc2OC)c2ccc(-c3ccc(OC(F)(F)F)cc3)cc21 (centres undefined)
[1]
  IC50: 5.6 nM
[3]
  bioavailability: 19%
[4]
  IC50: 1400 nM
[5]
  AUC/dose: 2 µM·kg·h/mg
[6]
  half-life: 9.7 h
[7]
  Ratio IC50: 250
[8]
  clearance: 2.2 mL/min/kg
[9]
  Vd: 1.3 L/kg
[2]
  IC50: 1 nM

## CC(c1ccc(C(=O)NCCC(=O)O)cc1)n1nc(-c2ccc(C(=O)N(C)C)cc2)c2ccc(-c3ccc(OC(F)(F)F)cc3)cc21 (centres undefined)
[1]
  IC50: 210 nM
[2]
  IC50: 40 nM

## CCCC(c1ccc(C(=O)NCCC(=O)O)cc1)n1cc(-c2cc(C(F)(F)F)ccc2OC)c2ccc(-c3ccc(C)cc3)cc21 (racemic)
[1]
  IC50: 48 nM
[2]
  IC50: 4 nM

## CCCCC(c1ccc(C(=O)NCCC(=O)O)cc1)n1nc(-c2cc(C(F)(F)F)ccc2OC)c2ccc(-c3ccc(OC)cc3Cl)cc21 (centres undefined)
[1]
  IC50: 18 nM
[2]
  IC50: 4 nM

## CCCCC(c1ccc(C(=O)NCCC(=O)O)cc1)n1nc(-c2cc(C(F)(F)F)ccc2OC)c2ccc(-c3ccc(C)cc3)cc21 (centres undefined)
[1]
  IC50: 6.6 nM
[3]
  bioavailability: 17%
[4]
  IC50: 1000 nM
[5]
  AUC/dose: 1.2 µM·kg·h/mg
[6]
  half-life: 4 h
[7]
  Ratio IC50: 150
[8]
  clearance: 3.9 mL/min/kg
[9]
  Vd: 1 L/kg
[2]
  IC50: 2.6 nM

## CCCC(c1ccc(C(=O)NCCC(=O)O)cc1)n1nc(-c2cc(C(F)(F)F)ccc2OC)c2cccc(-c3ccc(OC)cc3)c21 (centres undefined)
[1]
  IC50: 2700 nM
[2]
  IC50: 1700 nM

## COc1ccc(OC(F)(F)F)cc1-c1nn(C(C)c2ccc(C(=O)NCCC(=O)O)cc2)c2cc(-c3ccc(OC(F)(F)F)cc3)ccc12 (centres undefined)
[1]
  IC50: 11 nM
[2]
  IC50: 7 nM

## CC(c1ccc(C(=O)NCCC(=O)O)cc1)n1nc(-c2cc(C(F)(F)F)ccc2F)c2ccc(-c3ccc(OC(F)(F)F)cc3)cc21 (centres undefined)
[1]
  IC50: 120 nM
[2]
  IC50: 5 nM

## CC(c1ccc(C(=O)NCCC(=O)O)cc1)n1nc(-c2cc(F)cc(F)c2F)c2ccc(-c3ccc(OC(F)(F)F)cc3)cc21 (centres undefined)
[1]
  IC50: 52 nM
[2]
  IC50: 7 nM

## COc1cc(F)c(F)cc1-c1nn(C(C)c2ccc(C(=O)NCCC(=O)O)cc2)c2cc(-c3ccc(OC(F)(F)F)cc3)ccc12 (centres undefined)
[1]
  IC50: 37 nM
[2]
  IC50: 4 nM

## CCCCC(c1ccc(C(=O)NCCC(=O)O)cc1)n1nc(-c2cc(C(F)(F)F)ccc2OC)c2ccc(-c3ccc(C)s3)cc21 (centres undefined)
[1]
  IC50: 18 nM
[2]
  IC50: 4 nM

## CC(c1ccc(C(=O)NCCC(=O)O)cc1)n1nc(-c2cc(F)c(F)c(F)c2)c2ccc(-c3ccc(OC(F)(F)F)cc3)cc21 (centres undefined)
[1]
  IC50: 20 nM
[2]
  IC50: 6 nM

## CCCCC(c1ccc(C(=O)NCCC(=O)O)cc1)n1nc(-c2cc(C(F)(F)F)ccc2OC)c2ccc(-c3ccc(OC)cc3)cc21 (centres undefined)
[1]
  IC50: 14 nM
[3]
  bioavailability: 27%
[4]
  IC50: 1100 nM
[5]
  AUC/dose: 4 µM·kg·h/mg
[6]
  half-life: 6.4 h
[7]
  Ratio IC50: 79
[8]
  clearance: 1.7 mL/min/kg
[9]
  Vd: 0.67 L/kg
[2]
  IC50: 1.9 nM

## COc1nccc(-c2nn(C(C)c3ccc(C(=O)NCCC(=O)O)cc3)c3cc(-c4ccc(OC(F)(F)F)cc4)ccc23)n1 (centres undefined)
[1]
  IC50: 84 nM
[2]
  IC50: 35 nM

## CCCC(c1ccc(C(=O)NCCC(=O)O)cc1)n1nc(-c2cc(C(F)(F)F)ccc2OC)c2cccc(-c3ccc(C)cc3)c21 (centres undefined)
[1]
  IC50: 3800 nM
[2]
  IC50: 780 nM

## CCCCC(c1ccc(C(=O)NCCC(=O)O)cc1)n1nc(-c2cc(C(F)(F)F)ccc2OC)c2ccc(-c3ccc(OC)c(F)c3)cc21 (centres undefined)
[1]
  IC50: 18 nM
[2]
  IC50: 1.5 nM

## CC(c1ccc(C(=O)NCCC(=O)O)cc1)n1nc(-c2ccc(C#N)cc2)c2ccc(-c3ccc(OC(F)(F)F)cc3)cc21 (centres undefined)
[1]
  IC50: 43 nM
[2]
  IC50: 15 nM

## CCCC(c1ccc(C(=O)NCCC(=O)O)cc1)n1cc(-c2cc(C(F)(F)F)ccc2OC)c2ccc(-c3ccc(OC(F)(F)F)cc3)nc21 (centres undefined)
[1]
  IC50: 360 nM
[2]
  IC50: 12 nM

## CCC(c1ccc(C(=O)NCCC(=O)O)cc1)n1nc(-c2cc(C(F)(F)F)ccc2OC)c2ccc(-c3ccc(C)cc3)cc21 (centres undefined)
[1]
  IC50: 21 nM
[2]
  IC50: 4 nM

## CC(c1ccc(C(=O)NCCC(=O)O)cc1)n1nc(-c2cc(F)ccc2Cl)c2ccc(-c3ccc(OC(F)(F)F)cc3)cc21 (centres undefined)
[1]
  IC50: 140 nM
[2]
  IC50: 10 nM

## CCCCC(c1ccc(C(=O)NCCC(=O)O)cc1)n1nc(-c2cc(C(F)(F)F)ccc2OC)c2ccc(-c3ccccc3)cc21 (centres undefined)
[1]
  IC50: 18 nM
[2]
  IC50: 3 nM

## CCCC(c1ccc(C(=O)NCCC(=O)O)cc1)n1nc(-c2cc(C(F)(F)F)ccc2OC)c2cc(-c3ccc(C)cc3)ccc21 (centres undefined)
[1]
  IC50: 17 nM
[2]
  IC50: 7 nM

## COc1ccc(C(F)(F)F)cc1-c1nn(C(c2ccc(C(=O)NCCC(=O)O)cc2)C(C)C)c2cc(-c3ccc(C)cc3)ccc12 (centres undefined)
[1]
  IC50: 69 nM
[2]
  IC50: 4 nM

## COc1ncccc1-c1nn(C(C)c2ccc(C(=O)NCCC(=O)O)cc2)c2cc(-c3ccc(OC(F)(F)F)cc3)ccc12 (centres undefined)
[1]
  IC50: 77 nM
[2]
  IC50: 72 nM

## COc1ccncc1-c1nn(C(C)c2ccc(C(=O)NCCC(=O)O)cc2)c2cc(-c3ccc(OC(F)(F)F)cc3)ccc12 (centres undefined)
[1]
  IC50: 760 nM
[2]
  IC50: 110 nM

## CC(c1ccc(C(=O)NCCC(=O)O)cc1)n1nc(-c2cc(Cl)ccc2C(N)=O)c2ccc(-c3ccc(OC(F)(F)F)cc3)cc21 (centres undefined)
[1]
  IC50: 220 nM
[2]
  IC50: 2 nM

## CC(c1ccc(C(=O)NCCC(=O)O)cc1)n1nc(-c2ccc(Cl)c(F)c2)c2ccc(-c3ccc(OC(F)(F)F)cc3)cc21 (centres undefined)
[1]
  IC50: 44 nM
[2]
  IC50: 4 nM

## CCCC(c1ccc(C(=O)NCCC(=O)O)cc1)n1nc(-c2cc(C(F)(F)F)ccc2OC)c2ccc(-c3ccc(OC)cc3)cc21 (centres undefined)
[1]
  IC50: 11 nM
[2]
  IC50: 4 nM

## CCCCC(c1ccc(C(=O)NCCC(=O)O)cc1)n1nc(-c2cc(C(F)(F)F)ccc2OC)c2ccc(-c3cc(F)c(F)c(F)c3)cc21 (centres undefined)
[1]
  IC50: 26 nM
[2]
  IC50: 3.5 nM

## CCCCC(c1ccc(C(=O)NCCC(=O)O)cc1)n1nc(-c2cc(C(F)(F)F)ccc2OC)c2ccc(-c3cc(F)cc(Cl)c3)cc21 (centres undefined)
[1]
  IC50: 46 nM
[2]
  IC50: 7 nM

## COc1ccc(Cl)cc1-c1nn(C(C)c2ccc(C(=O)NCCC(=O)O)cc2)c2cc(-c3ccc(OC(F)(F)F)cc3)ccc12 (centres undefined)
[1]
  IC50: 36 nM
[2]
  IC50: 3 nM

## CCCCC(c1ccc(C(=O)NCCC(=O)O)cc1)n1nc(-c2cc(C(F)(F)F)ccc2OC)c2ccc(-c3ccc(SC)cc3)cc21 (centres undefined)
[1]
  IC50: 9 nM
[2]
  IC50: 1.5 nM

## COc1ccc(-c2nn(C(C)c3ccc(C(=O)NCCC(=O)O)cc3)c3cc(-c4ccc(OC(F)(F)F)cc4)ccc23)cn1 (centres undefined)
[1]
  IC50: 65 nM
[2]
  IC50: 26 nM
